Measured values of several laboratories.
Compare with care: the assays were run in different laboratories.
Target: Homeodomain-interacting protein kinase 4 (HIPK4, Homo sapiens, UniProt Q8NE63)
One construct used (Q8NE63 1-616): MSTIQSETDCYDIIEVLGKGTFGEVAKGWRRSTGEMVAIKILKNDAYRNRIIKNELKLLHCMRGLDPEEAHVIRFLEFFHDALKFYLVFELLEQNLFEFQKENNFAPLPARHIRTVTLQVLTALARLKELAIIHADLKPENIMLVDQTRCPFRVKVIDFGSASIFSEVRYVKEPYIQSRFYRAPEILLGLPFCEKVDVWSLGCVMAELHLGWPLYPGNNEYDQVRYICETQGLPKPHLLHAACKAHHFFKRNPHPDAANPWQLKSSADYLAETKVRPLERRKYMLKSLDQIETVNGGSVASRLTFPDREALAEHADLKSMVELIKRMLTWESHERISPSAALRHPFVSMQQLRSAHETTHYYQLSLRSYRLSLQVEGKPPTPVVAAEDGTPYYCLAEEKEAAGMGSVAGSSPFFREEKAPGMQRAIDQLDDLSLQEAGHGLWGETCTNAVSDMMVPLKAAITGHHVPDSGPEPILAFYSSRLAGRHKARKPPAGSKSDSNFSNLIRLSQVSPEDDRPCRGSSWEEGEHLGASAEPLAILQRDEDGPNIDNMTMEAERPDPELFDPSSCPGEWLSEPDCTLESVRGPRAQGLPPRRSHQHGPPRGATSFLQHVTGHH

C[C@@H]1CCN(c2nccc(-c3cnn4ncccc34)n2)C1
remaining binding (binding; 1 µM): 92%

c1cncc(-c2cccc(Nc3nccc(NC4CCCCC4)n3)c2)c1
remaining binding (binding, competition with immobilised ligand; 10 µM): 22%

CN(C)c1nccc(-c2cnn3ncccc23)n1
remaining binding (binding; 1 µM): 75%

O=C(c1ccc(Nc2nccc(-c3cc4ccccc4s3)n2)cc1)N1CCC(N2CCCC2)CC1
remaining binding (binding, competition with immobilised ligand; 1 µM): 4.1%

CNC(=O)[C@@H]1CC[C@@H](n2c(-c3ccc4cnccc4c3)nc3ccc(C(=O)NCc4cccc(C(N)=O)c4)cc32)C1
remaining binding (binding, competition with immobilised ligand; 1 µM): 100%

C[C@H](c1ccnc(Nc2nc3ccc(-c4cc(N(C)C)ncn4)cc3[nH]2)c1)N1CCN(C(=O)CC(F)(F)F)CC1
remaining binding (cell-free assay, competition with immobilised ligand; 0.1 µM): 100%

COc1ncc2cc3ccccc3nc2c1C#N
remaining binding (cell-free assay, competition with immobilised ligand; 5 µM): 100%

Cc1cnn2ncc(-c3ccnc(N(C)C)n3)c2c1
remaining binding (binding; 1 µM): 77%

O=C(c1ccc(Nc2ncc(Cl)c(-c3cc4ccccc4s3)n2)cc1)N1CCC(N2CCCC2)CC1
remaining binding (binding, competition with immobilised ligand; 1 µM): 2.5%

Cc1c[nH]c2nccc(Oc3c(F)cc(Nc4cc(Cl)nc(N)n4)cc3F)c12
remaining binding (cell-free assay, competition with immobilised ligand; 0.1 µM): 100%

CN(CCCC(F)(F)F)c1nccc(-c2cnn3ncccc23)n1
remaining binding (binding; 1 µM): 95%

Cn1cc(Cl)c2c(Oc3c(F)cc(Nc4cc(Cl)nc(N)n4)cc3F)ccnc21
remaining binding (cell-free assay, competition with immobilised ligand; 0.1 µM): 100%

O=C(NCC1CCOCC1)c1n[nH]cc1NC(=O)c1c(F)cccc1F
remaining binding (binding, competition with immobilised ligand; 1 µM): 78%

CN(C)CC#Cc1ccc(OCCCc2sc(N3CCc4cccc(C(=O)Nc5nc6ccccc6s5)c4C3)nc2C(=O)O)c(F)c1
remaining binding (cell-free assay, competition with immobilised ligand; 1 µM): 100%

Cc1cnc(Nc2ccc(C(=O)N3CCC(N4CCCC4)CC3)cc2)nc1-c1cc2ccccc2s1
remaining binding (binding, competition with immobilised ligand; 1 µM): 1.3%

CCN1CCN(Cc2ccc(C(=O)Nc3ccc(C)c(Oc4ccc5c(c4)CC(=O)N5)c3)cc2C(F)(F)F)CC1
remaining binding (binding, competition with immobilised ligand; 1 µM): 100%

c1cnn2ncc(-c3ccnc(N4CCC45COC5)n3)c2c1
remaining binding (binding; 1 µM): 87%

COc1ccc2c(c1)O[C@@H](c1ccc(OC)c(OC)c1)C[C@H]2NC(=O)C1(c2ccc3c(c2)OC(F)(F)O3)CC1
remaining binding (cell-free assay, competition with immobilised ligand; 1 µM): 51%

N[C@@H]1CCN(c2nccc(-c3cnn4ncccc34)n2)C1
remaining binding (binding; 1 µM): 98%

C=CC(=O)N1CCC(C(=O)NCC(=O)N2CCN(c3nc(-c4cnc(N)nc4C(F)F)nc(N4CCOCC4)n3)CC2)CC1
remaining binding (binding, competition with immobilised ligand; 1 µM): 100%

CN(C)C(=O)Cn1cc(-c2nc([C@@](C)(c3ccc(-c4cnc(N)nc4)cc3)C3CC3)no2)cn1
remaining binding (cell-free assay, competition with immobilised ligand; 1 µM): 70%

CC1CCCN1c1nccc(-c2cnn3ncccc23)n1 (stereo not shown)
remaining binding (binding; 1 µM): 97%
